Here are results for 17 molecules from ChEMBL document CHEMBL1159060, “2-Dialkynyl derivatives of (N)-methanocarba nucleosides: 'Clickable' A(3) adenosine receptor-selective agonists” (Bioorg Med Chem, 2010).

The target in one assay is T1, Adenosine receptor A3 (Homo sapiens, UniProt P0DMS8).
T1 sequence (P0DMS8 whole entry): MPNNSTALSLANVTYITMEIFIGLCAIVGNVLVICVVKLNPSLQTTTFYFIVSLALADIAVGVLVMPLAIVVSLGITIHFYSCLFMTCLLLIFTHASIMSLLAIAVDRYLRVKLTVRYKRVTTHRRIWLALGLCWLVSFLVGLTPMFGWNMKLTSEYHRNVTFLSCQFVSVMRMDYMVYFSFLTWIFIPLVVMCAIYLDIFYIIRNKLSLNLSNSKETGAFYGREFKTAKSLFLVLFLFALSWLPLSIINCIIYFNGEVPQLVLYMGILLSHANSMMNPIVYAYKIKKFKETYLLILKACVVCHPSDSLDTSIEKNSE
Description: Displacement of I-AB-MECA from human recombinant adenosine A3 receptor expressed in CHO cells.

Assay [1] deals with T2, Adenosine receptor A2a (Homo sapiens, UniProt P29274). Put plainly: Displacement of [3H]CGS21680 from human recombinant adenosine A2A receptor expressed in HEK293 cells at 10 uM by liquid scintillation counting. Type of assay: cell-based. The method, boiled down:
(§1)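 HEK293 membranes stably expressing hA2AAR (20 μg protein/tube), deaminase-treated (3 units/mL, 30 min, 37 °C). Competition against 10 nM [3H]CGS21680 in Tris-HCl 50 mM pH 7.5 with 10 mM MgCl2, 25 °C for 60 min. […] Filtered on GF/B, scintillation counted.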
For orientation: Displacement assays read how much labelled ligand stays bound in the presence of the test substance.

For assay [2], the target named is T3, Adenosine receptor A1 (Homo sapiens) (UniProt P30542).
T3 sequence (whole entry): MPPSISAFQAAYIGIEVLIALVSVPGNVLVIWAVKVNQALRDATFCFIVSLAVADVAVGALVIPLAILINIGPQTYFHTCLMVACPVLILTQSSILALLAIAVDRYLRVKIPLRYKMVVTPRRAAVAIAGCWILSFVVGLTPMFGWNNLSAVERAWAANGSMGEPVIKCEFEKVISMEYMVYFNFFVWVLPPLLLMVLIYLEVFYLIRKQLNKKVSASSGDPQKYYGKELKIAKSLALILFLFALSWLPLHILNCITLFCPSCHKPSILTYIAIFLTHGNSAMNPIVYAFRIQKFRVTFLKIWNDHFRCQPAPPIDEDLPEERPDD
Put plainly: Displacement of [3H]NECA from human recombinant adenosine A1 receptor expressed in CHO cells at 10 uM by liquid scintillation counting. It is filed as cell-based. The method, boiled down: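 CHO membranes stably expressing hA1AR, pretreated with adenosine deaminase (3 units/mL, 30 min, 37 °C), 22 μg protein/tube. […] GF/B filtration, scintillation counting, percent inhibition at 10 μM.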

Another assay is filed under the species Homo sapiens. Put plainly: Selectivity ratio of Ki for human adenosine A2A receptor to Ki for human adenosine A3 receptor.
Assay [3] deals with T4, Adenosine receptor A2b (Homo sapiens) (UniProt P29275).
T4 sequence (whole entry): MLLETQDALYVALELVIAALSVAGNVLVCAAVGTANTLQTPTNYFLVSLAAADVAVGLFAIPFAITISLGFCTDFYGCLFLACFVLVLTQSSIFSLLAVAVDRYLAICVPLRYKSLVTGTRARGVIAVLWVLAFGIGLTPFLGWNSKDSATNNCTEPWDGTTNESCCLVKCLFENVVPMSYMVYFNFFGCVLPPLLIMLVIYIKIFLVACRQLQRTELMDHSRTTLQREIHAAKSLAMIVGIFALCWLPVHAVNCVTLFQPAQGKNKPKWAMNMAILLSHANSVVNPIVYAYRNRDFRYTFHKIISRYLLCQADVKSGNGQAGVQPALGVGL
Description: Agonist activity at human recombinant adenosine A2B receptor expressed in CHO cells assessed as stimulation of cAMP accumulation at 10 uM by liquid scintillation spectrophotometry relative to NECA.

In assay [4] the target is Adenosine receptors; A1 & A3 (Homo sapiens) (UniProt P30542+P0DMS8). Description: Selectivity for human adenosine A3 receptor over human adenosine A1 receptor.
In assay [5] the target is T2, Adenosine receptor A2a. Put plainly: Displacement of [3H]CGS21680 from human recombinant adenosine A2A receptor expressed in HEK293 cells by liquid scintillation counting. It is filed as cell-based. Put shortly:
as §1

pKi: −log10 of the molar value.

T2 sequence (P29274 whole entry): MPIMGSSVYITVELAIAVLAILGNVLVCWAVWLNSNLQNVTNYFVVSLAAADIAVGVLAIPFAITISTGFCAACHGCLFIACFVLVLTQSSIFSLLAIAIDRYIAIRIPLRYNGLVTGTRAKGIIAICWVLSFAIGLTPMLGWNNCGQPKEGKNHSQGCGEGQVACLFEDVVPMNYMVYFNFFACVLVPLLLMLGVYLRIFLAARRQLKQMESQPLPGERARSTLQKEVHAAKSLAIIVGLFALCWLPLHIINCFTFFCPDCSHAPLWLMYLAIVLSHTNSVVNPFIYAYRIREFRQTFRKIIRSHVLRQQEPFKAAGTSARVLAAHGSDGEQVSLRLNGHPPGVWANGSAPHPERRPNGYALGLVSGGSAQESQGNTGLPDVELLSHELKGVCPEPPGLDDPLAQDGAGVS

Usually pKi stands for the Ki on a negative log10 scale, so that one unit is a factor of ten. A word on the inhibition: it is the change of the read-out against control, counted positive when it falls. On to `CNC(=O)[C@@]12C[C@@H]1[C@@H](n1cnc3c(NCc4cccc(Cl)c4)nc(C#CCCC(=O)NCCNC(=O)CCCCCNC(=O)CCCCC4SCC5NC(=O)NC54)nc31)[C@H](O)[C@@H]2O` (some centres not stated), for which the negative-log Ki (pKi) at Adenosine receptor A3 is 7.24. Also, the inhibition came out at 47% on Adenosine receptor A2a [1] and 12% in assay [2].

As for `CNC(=O)[C@@]12C[C@@H]1[C@@H](n1cnc3c(NCc4cccc(Cl)c4)nc(C#CCCCCc4cn(CCCCN)nn4)nc31)[C@H](O)[C@@H]2O`, in assay [2], the inhibition was determined as 13%.

As to `CNC(=O)[C@@]12C[C@@H]1[C@@H](n1cnc3c(NCc4cccc(Cl)c4)nc(C#CCCCCc4cn(-c5ccc(N=C=S)cc5)nn4)nc31)[C@H](O)[C@@H]2O`, the inhibition is 28% at Adenosine receptor A2a [1] and 2% in assay [2].

`CNC(=O)[C@@]12C[C@@H]1[C@@H](n1cnc3c(NCc4cccc(Cl)c4)nc(C#CCCCCc4cn(CCCCCCNC(=O)c5ccc(-c6c7ccc(=N)c(S(=O)(=O)O)c-7oc7c(S(=O)(=O)O)c(N)ccc67)c(C(=O)O)c5)nn4)nc31)[C@H](O)[C@@H]2O`: the pKi at Adenosine receptor A3 was 6.38. The inhibition at Adenosine receptor A2a [1] was 23%. For the same molecule, in assay [2], the inhibition (INH) was 0%.

On to `CNC(=O)[C@@]12C[C@@H]1[C@@H](n1cnc3c(NCc4cccc(Cl)c4)nc(C#CCCCCc4cn(CCNC(C)=O)nn4)nc31)[C@H](O)[C@@H]2O`, for which the Ratio Ki in the assay listed under Homo sapiens was determined as 109. Further, the Activity in assay [3] was 19.4%. The inhibition in assay [2] is 12%.

Consider `CNC(=O)[C@@]12C[C@@H]1[C@@H](n1cnc3c(NCc4cccc(Cl)c4)nc(C#CCCC(=O)NCCNC(=O)CCCCC4SCC5NC(=O)NC54)nc31)[C@H](O)[C@@H]2O` (some centres not stated), for which the pKi on Adenosine receptor A3 is 7.44. The inhibition at Adenosine receptor A2a [1] turned out to be 51%; in assay [2], 1%.

With `C#CCCCCC#Cc1nc(NCc2cccc(Cl)c2)c2ncn([C@H]3[C@H](O)[C@H](O)[C@]4(C(=O)NC)C[C@H]34)c2n1`, the Ratio Ki in the assay listed under Homo sapiens was determined as 300. The Selectivity ratio in assay [4] was greater than 400. Moreover, the figures for the negative-log Ki (pKi) at Adenosine receptor A2a [5] and on Adenosine receptor A3 were 5.15 and 7.53, respectively. Also, the inhibition in assay [2] is 31%.

As for `CCNC(=O)[C@H]1O[C@@H](n2cnc3c(N)ncnc32)[C@H](O)[C@@H]1O`, the Activity in assay [3] came to 100%.

Take `CNC(=O)[C@@]12C[C@@H]1[C@@H](n1cnc3c(NCc4cccc(Cl)c4)nc(C#CCCCCc4cn(CCCCCCNC5SCC6NC(=O)NC65)nn4)nc31)[C@H](O)[C@@H]2O` (some centres not stated): on Adenosine receptor A3, the pKi is 6.55. For the same molecule, on Adenosine receptor A2a [1], the inhibition is 27%. The inhibition (INH) in assay [2] amounted to 0%.

`CNC(=O)[C@@]12C[C@@H]1[C@@H](n1cnc3c(NCc4cccc(Cl)c4)nc(C#CCCCCc4cn(Cc5ccc(-n6sccc6=O)cc5)nn4)nc31)[C@H](O)[C@@H]2O`: the inhibition on Adenosine receptor A2a [1] was 49%; in assay [2] it was 15%.

`CNC(=O)[C@@]12C[C@@H]1[C@@H](n1cnc3c(NCc4cccc(Cl)c4)nc(-c4nnn(-c5ccc(N=C=S)cc5)c4CCCCc4cn(-c5ccc(N=C=S)cc5)nn4)nc31)[C@H](O)[C@@H]2O`: the inhibition was determined as 40% at Adenosine receptor A2a [1] and 4% in assay [2].

In the case of `C#CCCCC#Cc1nc(NCc2cccc(Cl)c2)c2ncn([C@@H]3[C@H](O)[C@H](O)[C@]4(C(=O)NC)C[C@H]34)c2n1`, the Ratio Ki in the assay listed under Homo sapiens stood at 300. For the same molecule, the Selectivity ratio in assay [4] was greater than 400. In addition, the pKi is 5.36 at Adenosine receptor A2a [5] and 7.63 at Adenosine receptor A3. Moreover, the inhibition in assay [2] was 36%.

`CNC(=O)[C@@]12C[C@@H]1[C@@H](n1cnc3c(NCc4cccc(Cl)c4)nc(C#CCCCCc4cn(-c5ccc(N)cc5)nn4)nc31)[C@H](O)[C@@H]2O`: the inhibition in assay [2] is 3%.

As for `CNC(=O)[C@@]12C[C@@H]1[C@@H](n1cnc3c(NCc4cccc(Cl)c4)nc(C#CCCCCc4cn(C56CC7CC(CC(C7)C5)C6)nn4)nc31)[C@H](O)[C@@H]2O`, the Ratio Ki in the assay filed under Homo sapiens came out at 500. Besides, in assay [3], the Activity turned out to be 36.5%. In assay [2], the inhibition came to 22%.

Take `CNC(=O)[C@@]12C[C@@H]1[C@@H](n1cnc3c(NCc4cccc(Cl)c4)nc(C#CCCCCc4cn(CCCCNC(C)=O)nn4)nc31)[C@H](O)[C@@H]2O`: the inhibition in assay [2] came out at 17%.

On to `CCN1\C(=C/C=C/C=C/C2=[N+](CCCCCC(=O)NCCNC(=O)CCC#Cc3nc(NCc4cccc(Cl)c4)c4ncn([C@H]5[C@H](O)[C@H](O)[C@]6(C(=O)NC)C[C@H]56)c4n3)c3ccc(S(=O)(=O)[O-])cc3C2(C)C)C(C)(C)c2cc(S(=O)(=O)O)ccc21`, for which, at Adenosine receptor A2a [5], the pKi is 5.33. The inhibition in assay [2] was found to be 36%.

Consider `CNC(=O)[C@@]12C[C@@H]1[C@@H](n1cnc3c(NCc4cccc(Cl)c4)nc(C#CCCCCc4cn(-c5ccc(C(=O)O)cc5)nn4)nc31)[C@H](O)[C@@H]2O`, for which the inhibition at Adenosine receptor A2a [1] came out at 40%; in assay [2], 0%.
